Measurements from different studies.
Protocols differ between the studies behind these lines.
Target: Ephrin type-B receptor 3 (EPHB3, Homo sapiens, UniProt P54753)
Residues used in one study (P54753 34-998): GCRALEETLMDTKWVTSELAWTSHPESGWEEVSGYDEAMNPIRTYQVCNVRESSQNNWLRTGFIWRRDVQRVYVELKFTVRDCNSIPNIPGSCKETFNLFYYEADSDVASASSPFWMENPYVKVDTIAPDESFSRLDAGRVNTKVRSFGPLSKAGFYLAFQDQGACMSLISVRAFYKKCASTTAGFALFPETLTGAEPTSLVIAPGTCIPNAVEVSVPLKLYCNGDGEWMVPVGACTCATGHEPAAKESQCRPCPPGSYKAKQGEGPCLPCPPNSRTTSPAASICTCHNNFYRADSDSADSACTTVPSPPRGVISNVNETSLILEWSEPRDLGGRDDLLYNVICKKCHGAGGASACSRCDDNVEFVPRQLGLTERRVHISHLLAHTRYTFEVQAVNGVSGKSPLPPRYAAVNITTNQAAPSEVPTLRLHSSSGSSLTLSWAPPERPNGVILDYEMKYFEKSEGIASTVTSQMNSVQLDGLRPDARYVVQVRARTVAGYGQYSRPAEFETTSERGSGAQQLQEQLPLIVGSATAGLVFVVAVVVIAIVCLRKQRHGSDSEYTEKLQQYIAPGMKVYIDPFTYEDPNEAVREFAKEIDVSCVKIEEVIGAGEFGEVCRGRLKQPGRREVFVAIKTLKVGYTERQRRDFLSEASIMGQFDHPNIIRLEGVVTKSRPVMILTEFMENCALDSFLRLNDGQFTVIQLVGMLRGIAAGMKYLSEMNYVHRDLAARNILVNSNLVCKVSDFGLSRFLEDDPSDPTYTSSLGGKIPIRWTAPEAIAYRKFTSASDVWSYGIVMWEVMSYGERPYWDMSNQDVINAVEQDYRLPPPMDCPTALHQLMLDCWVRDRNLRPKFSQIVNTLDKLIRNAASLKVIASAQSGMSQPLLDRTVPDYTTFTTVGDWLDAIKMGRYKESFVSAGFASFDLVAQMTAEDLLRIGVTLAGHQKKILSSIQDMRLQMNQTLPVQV

Compound | test | conditions | quantity | result
CC(C)(C)c1nc2c(s1)c1nc(N)ncc1c1ccc(NS(=O)(=O)c3c(F)cccc3F)c(F)c12 | enzyme activity, inhibitor, radiometric | 1 µM | remaining activity | 93%
CCN(CC)CCNC(=O)c1c(C)[nH]c(/C=C2\C(=O)Nc3ccc(F)cc32)c1C | enzyme activity, inhibitor | 0.3 µM | inhibition | -5%
COc1cc2ncnc(Nc3ccc(F)c(Cl)c3)c2cc1OCCCN1CCOCC1 | cell-free assay | 0.5 µM | remaining signal | 57.5%
COc1ccnn2ncc(-c3ccnc(N(C)C)n3)c12 | binding | 1 µM | remaining binding | 100%
CN(C)C(=O)Cn1cc(-c2nc(C3(c4ccc(-c5cnc(N)nc5)cc4)CC3)no2)cn1 | cell-free assay, competition with immobilised ligand | 1 µM | remaining binding | 95%
O=C1NC(=O)c2cc(Nc3ccc(F)cc3)c(Nc3ccc(F)cc3)cc21 | cell-free assay | 0.5 µM | remaining signal | 94.7%
Cc1nc(C2CCN(C(=O)c3ccc(OC(F)(F)F)cc3N)CC2)c2ncc(N3CCN(C)CC3)cc2n1 | cell-free assay, competition with immobilised ligand | 1 µM | remaining binding | 100%
Oc1cccc(-c2nc(N3CCOCC3)c3oc4ncccc4c3n2)c1 | enzyme activity, inhibitor | 10 µM | remaining activity | 127%
Nc1nc(Nc2ccccc2)sc1C(=O)c1c(F)cccc1F | enzyme activity, inhibitor | 10 µM | remaining activity | 59%
Cc1ccc(C(=O)NCc2ccsc2)cc1C#Cc1cn(C(C)C)c2ncnc(N)c12 | enzyme activity, inhibitor | 1 µM | activity vs control | 100%
Cn1cncc1C1=CN(c2ncnc3[nH]cnc23)CCS1 | enzyme activity, inhibitor, radiometric | 50 nM | inhibition | 12.8%
COc1cc(/C=C/C(=O)CC(=O)/C=C/c2ccc(O)c(OC)c2)ccc1O | enzyme activity, inhibitor | 1 µM | activity vs control | 93%
CNC(=O)c1cc(Oc2ccc(NC(=O)Nc3ccc(Cl)c(C(F)(F)F)c3)cc2)ccn1 | enzyme activity, inhibitor | 10 µM | inhibition | 38%
COc1cc2ncnc(Nc3ccc(Oc4ccccc4)c(C)c3C)c2cc1OC | enzyme activity, inhibitor | 1 µM | inhibition | 2%
Cc1cnc(NC2CCOCC2)nc1-n1cnc(C(=O)NC(CN)c2cc(F)cc(Cl)c2)c1 (stereo not drawn) | enzyme activity, inhibitor, radiometric | 1 µM | remaining activity | 115%
CCCS(=O)(=O)Nc1ccc(F)c(C(=O)c2c[nH]c3ncc(-c4ccc(Cl)cc4)cc23)c1F | enzyme activity, inhibitor | 1 µM | inhibition | < 10%
COc1cc(Nc2cnc(C#N)c(O[C@H](C)CN(C)C)n2)ncc1-c1cnn(C)c1 | enzyme activity, inhibitor, radiometric | 1 µM | remaining activity | 68%
CN1CCN(c2cnc3c(C4CCN(C(=O)c5ccc(OC(F)(F)F)cc5N)CC4)ncnc3c2)CC1 | cell-free assay, competition with immobilised ligand | 1 µM | remaining binding | 100%
Cn1c(=O)n(-c2ccc(C(C)(C)C#N)cc2)c2c3cc(-c4cnc5ccccc5c4)ccc3ncc21 | enzyme activity, inhibitor | 10 µM | remaining activity | 117%
COc1cc(Cl)c(C(=O)N[C@@H](CN[C@H]2CC[C@@H](N)CC2)Cc2ccc(C#N)cc2)cc1-c1ccc(CN[C@H](C)c2ccc(C)cc2)o1 | enzyme activity, inhibitor | 1 µM | remaining activity | 97%
Cn1nc(C(=O)NCc2ccc(C(=O)O)cc2)cc1-c1ccc2[nH]ccc2c1 | cell-free assay, competition with immobilised ligand | 0.1 µM | remaining binding | 100%
Nc1nc(NC2CCCCC2)sc1C(=O)c1ccccc1 | enzyme activity, inhibitor | 10 µM | remaining activity | 88%
Cn1nc(C(F)(F)F)cc1-c1cnc(N2CCc3cc(S(=O)(=O)Nc4c(F)cc(Cl)cc4F)cc(N4CCCC4=O)c32)nc1 | cell-free assay, competition with immobilised ligand | 1 µM | remaining binding | 95%
CC(C)(O)[C@H]1CC[C@H](Nc2ccc3ncc(-c4cccc(C(F)(F)F)c4)n3n2)CC1 | enzyme activity, inhibitor | 1 µM | remaining activity | 87.9%
CCCOc1ccc([C@@H]2[C@@H](C(=O)O)[C@H](c3ccc4c(c3)OCO4)CN2CC(=O)Nc2c(CC)cccc2CC)cc1 | cell-free assay, competition with immobilised ligand | 1 µM | remaining binding | 96%
C#Cc1cccc(Nc2ncnc3cc(OCCOC)c(OCCOC)cc23)c1 | cell-free assay | 0.5 µM | remaining signal | 58%
CO[C@@H](C)c1c(Nc2ccc([C@H](N(C)C(=O)C3CCS(=O)(=O)CC3)C(F)(F)F)cc2)cnc2cc(Cl)nn12 | cell-free assay, competition with immobilised ligand | 1 µM | remaining binding | 100%
O=C(Nc1cnn(-c2csc(C(=O)NC3COC3)c2)c1)Nc1ccccc1Cl | enzyme activity, inhibitor | 5 µM | remaining activity | 95.6%
CN([C@@H]1CCc2c(CC(=O)O)c3ccccc3n2C1)S(=O)(=O)c1ccc(F)cc1 | cell-free assay, competition with immobilised ligand | 1 µM | remaining binding | 88%
CCN(CC)c1ccc(C2=NNC(=O)CC2C)cc1[N+](=O)[O-] (stereo not drawn) | enzyme activity, inhibitor | 10 µM | remaining activity | 102%
